Assay results taken from ChEMBL document CHEMBL1125226, “Antineoplastic activity of didemnin congeners: nordidemnin and modified chain analogues” (1991).
In brackets after ≈: the same amount, converted by molar mass.

What was measured:
B16 [1] = assay: Antitumor activity against B16 melanoma from B6 D2 F1 female mice(T/C) as median survival time of treated mice (T) over that of control mice (C) at a dose of 0.50 mg/kg/day (repeated ip injections, day 1-9); format: functional, Mus musculus; conditions: route intraperitoneal
Summary of the method: (§1)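 B16 melanoma homogenate (1 g tumor in 9 mL 0.9% saline), 0.5 mL implanted ip on day 0 in B6D2F1 female mice (C57BL/6 ♀ × DBA/2 ♂). Treatment ip once daily from day 1 to day 9. Toxicity scored as survivors on day 5. Median survival recorded and T/C computed as treated/control median survival, ≥125% significant.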

P388 [2] = assay: Antitumor activity against P388 Leukemia from CDF1 female mice evaluated as Median survival time of treated mice at a dose of 0.12 mg/kg/day; format: functional, Mus musculus
Summary of the method: (§2)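 CDF1 female mice (BALB/c ♀ × DBA/2 ♂) given 10⁶ P388 cells ip on day 0. Drug in 2% methanol given ip on days 1, 5 and 9, 10 mice per group and more controls. Toxicity is survivors on day 5, with weight change between days 1 and 5. Mortality followed 30 days. T/C% is treated over control median survival (NCI method), significant at ≥125%.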

P388 [3] = assay: Antitumor activity (T/C) was evaluated from the median survival time of treated mice (T) over that of control mice (C) at a dose of 0.06 mg/kg/day; format: functional, Mus musculus; summary of the method: as §2
B16 [4] = assay: Antitumor activity against B16 melanoma from B6 D2 F1 female mice evaluated as Median survival time of treated mice at a dose of 1 mg/kg/day; format: functional, Mus musculus
Summary of the method: (§3)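 B6D2F1 female mice (C57BL/6 ♀ × DBA/2 ♂) implanted ip on day 0 with 0.5 mL of B16 tumor suspension (1 g homogenized in 9 mL 0.9% saline). Dosing ip on days 1, 5 and 9. Day-5 survivors give toxicity. Median survival of treated vs control mice gives T/C%, with ≥125% significant.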

B16 [5] = assay: Antitumor activity against B16 melanoma from B6 D2 F1 female mice as Median survival time of treated mice at a dose of 0.50 mg/kg/day (repeated ip injections, day 1-9); format: functional, Mus musculus; conditions: route intraperitoneal; summary of the method: as §1
L1210 [6] = assay: Antitumor activity against L1210 Lymphoid Leukemia from CDF1 female mice evaluated as Median survival time of treated mice at a dose of 0.25 mg/kg/day; format: functional, Mus musculus
Summary of the method: (§4)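 L1210 leukemia, 10⁵ cells ip on day 0 into CDF1 female mice (BALB/c ♀ × DBA/2 ♂). Drug in 2% methanol given ip on days 1, 5 and 9, 10 mice per group. Survivors and body weight recorded on days 1 and 5, with toxicity as survivors on day 5. Deaths followed for 30 days. T/C = treated/control median survival time, significant at ≥125%.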

P388 [7] = assay: Antitumor activity against P388 Leukemia from CDF1 female mice evaluated as the number of survivors on day 5 at a dose of 0.50 mg/kg/day; format: functional, Mus musculus
Summary of the method: (§5)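 CDF1 female mice (BALB/c × DBA/2) inoculated ip with 10⁶ P388 cells on day 0. Drug given ip in 2% methanol on days 1, 5 and 9. Ten mice per dose group, with a larger control group. Body weight and survival were recorded on days 1 and 5, with toxicity taken as survivors on day 5. Mortality was followed for 30 days to give median survival time.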

L1210 [8] = assay: Antitumor activity against L1210 Lymphoid Leukemia from CDF1 female mice as Median survival time of treated mice at a dose of 0.50 mg/kg/day; format: functional, Mus musculus; summary of the method: as §4
B16 [9] = assay: Antitumor activity against B16 melanoma from B6 D2 F1 female mice evaluated as the number of survivors on day 5 at a dose of 0.25 mg/kg/day; format: functional, Mus musculus; summary of the method: as §3
B16 [10] = assay: Antitumor activity against B16 melanoma from B6 D2 F1 female mice as Median survival time of treated mice at a dose of 0.03 mg/kg/day (repeated ip injections, day 1-9); format: functional, Mus musculus; conditions: route intraperitoneal; summary of the method: as §1
B16 [11] = assay: Antitumor activity against B16 melanoma from B6 D2 F1 female mice(T/C) was evaluated from the median survival time of treated mice (T) over that of control mice (C) at a dose of 0.25 mg/kg/day; format: functional, Mus musculus; summary of the method: as §3
B16 [12] = assay: Antitumor activity against B16 melanoma from B6 D2 F1 female mice evaluated as average weight change of animals between day 1 and day 5 after tumor implementation at a dose of 0.25 mg/kg/day; format: functional, Mus musculus
Summary of the method: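 B16 melanoma in B6D2F1 female mice: 0.5 mL of tumor homogenate (1 g in 9 mL 0.9% saline) was given ip on day 0. Ip dosing was on days 1, 5 and 9. The readout was the average body weight change between day 1 and day 5 after tumor implantation.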

B16 [13] = assay: Antitumor activity against B16 melanoma from B6 D2 F1 female mice evaluated as Median survival time of treated mice at a dose of 0.25 mg/kg/day; format: functional, Mus musculus; summary of the method: as §3
B16 [14] = assay: Antitumor activity against B16 melanoma from B6 D2 F1 female mice evaluated as the number of survivors on day 5 at a dose of 0.50 mg/kg/day (repeated ip injections, day 1-9); format: functional, Mus musculus; conditions: route intraperitoneal; summary of the method: as §1
L1210 [15] = assay: Antitumor activity against L1210 Lymphoid Leukemia from CDF1 female mice as average weight change of animals between day 1 and day 5 after tumor implementation at a dose of 0.50 mg/kg/day; format: functional, Mus musculus
Summary of the method: (§6)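 CDF1 female mice (BALB/c × DBA/2) received 10⁵ L1210 cells ip on day 0. Drug was dissolved in 2% methanol and given ip on days 1, 5 and 9, to 10 mice per group. Weights were taken on days 1 and 5, and the mean change was reported.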

B16 [16] = assay: Antitumor activity against B16 melanoma from B6 D2 F1 female mice evaluated as the number of survivors on day 5 at a dose of 0.25 mg/kg/day (repeated ip injections, day 1-9); format: functional, Mus musculus; conditions: route intraperitoneal; summary of the method: as §1
L1210 [17] = assay: Antitumor activity against L1210 Lymphoid Leukemia from CDF1 female mice evaluated as the number of survivors on day 5 at a dose of 0.25 mg/kg/day; format: functional, Mus musculus; summary of the method: as §4
L1210 [18] = assay: In vitro cytostatic activity determined on L1210 leukemia cells at 48 hours.; format: functional; conditions: Mus musculus, L1210, 48 h; read-out: ID50 (the source's name)
Summary of the method: (§7)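 Log-phase L1210 cells were seeded at 0.8 × 10⁵ cells/mL in RPMI 1640 with 20% heat-inactivated horse serum, 2 mmol/L L-glutamine, streptomycin and penicillin. Drugs in ethanol (0.5% final) were tested at several concentrations.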

B16 [19] = assay: Antitumor activity against B16 melanoma from B6 D2 F1 female mice(T/C) was evaluated from the median survival time of treated mice (T) over that of control mice (C) at a dose of 1 mg/kg/day; format: functional, Mus musculus; summary of the method: as §3
P388 [20] = assay: Antitumor activity against P388 Leukemia from CDF1 female mice evaluated as Median survival time of treated mice at a dose of 0.50 mg/kg/day; format: functional, Mus musculus; summary of the method: as §5
L1210 [21] = assay: In vitro cytostatic activity determined on L1210 leukemia cells at 24 hours.; format: functional; conditions: Mus musculus, L1210, 24 h; read-out: ID50 (the source's name); summary of the method: as §7
L1210 [22] = assay: Antitumor activity against L1210 Lymphoid Leukemia from CDF1 female mice as average weight change of animals between day 1 and day 5 after tumor implementation at a dose of 1.0 mg/kg/day; format: functional, Mus musculus; summary of the method: as §6
P388 [23] = assay: Average weight change of animals between day 1 and day 5 after tumor implementation at a dose of 0.12 mg/kg/day; format: functional, Mus musculus
Summary of the method: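 P388 leukemia: CDF1 female mice were inoculated ip with 10⁶ cells on day 0. Treatment in 2% methanol was given ip on days 1, 5 and 9, with 10 mice per group and a larger control group. Body weight was recorded on days 1 and 5 post-implant, and the average change was reported.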

COc1ccc(C[C@H]2C(=O)O[C@H](C)[C@H](NC(=O)[C@@H](CC(C)C)N(C)C(=O)C3CCCN3C(=O)[C@@H](C)O)C(=O)NC(C(C)C)[C@H](O)CC(=O)O[C@@H](C(C)C)C(=O)[C@H](C)C(=O)N[C@@H](CC(C)C)C(=O)N3CCC[C@H]3C(=O)N2C)cc1 (stereo partly drawn) [NORDIDEMNIN]
T/C (B16 [1]): 52%
median survival time, days (P388 [2]): 14.7
T/C (P388 [3]): 123%
median survival time, days (B16 [4]): 29.3
median survival time, days (B16 [5]): 9.9
median survival time, days (L1210 [6]): 10.1
Toxicity (P388 [7]): 1
median survival time, days (L1210 [8]): 10.7
Toxicity (B16 [9]): 1
median survival time, days (B16 [10]): 26.5
T/C (B16 [11]): 142%
Body weight change (B16 [12]): 0 g
median survival time, days (B16 [13]): 27
Toxicity (B16 [14]): 1
Body weight change (L1210 [15]): -0.9 g
Toxicity (B16 [16]): 1
Toxicity (L1210 [17]): 1
IC50 (L1210 [18]): 1.9 ng/mL (≈ 1.73 nM)
T/C (B16 [19]): 154%
median survival time, days (P388 [20]): 17.9
IC50 (L1210 [21]): 3.6 ng/mL (≈ 3.28 nM)
Body weight change (L1210 [22]): -0.5 g
Body weight change (P388 [23]): -0.7 g
